From paper PMC8416298 (European Journal of Medicinal Chemistry, 2021)
Read-outs that look alike come from different tables or passages of the source.

Columns and labels:
SARS-CoV-2/NL/2020 = assay: Plaque reduction assay; type: cell-based; conditions: for dose-dependent inhibitory activity: any of the tested SARS-CoV-2 strains, up to 50 μM
HCoV-229E = assay: microbe, parasite or virus in culture; type: cell-based; conditions: Human coronavirus 229E, MRC5, read-out: EC50 (CI)
MRC-5 cells = assay: MTT cell viability assay in MRC-5 cells; type: cell-based, human; conditions: in words
How it was run: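 Human fibroblast MRC-5 cells exposed to test compound for 72 h; viability read by MTT (3-(4,5-dimethylthiazol-2-yl)-2,5-diphenyl tetrazolium bromide) assay. CC50 taken as the compound concentration that inhibits cell viability by 50%.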

CCoV = conditions: dog, po, 1 mg/kg; cited from earlier work
SARS-CoV-2 [1] = conditions: 4-day cytopathic effect protection assay, Vero E6 cells; cited from earlier work
SARS-CoV-2 [2] = conditions: virus yield reduction assay, 48 h, infected Vero E6 cells; cited from earlier work
[3] = test system: human prostaglandin E synthase type 2 (PGES-2); conditions: cited from earlier work

COc1ccc2c(c1)c(CC(=O)NCCCCC(=O)N[C@H](C(=O)N1C[C@H](O)C[C@H]1C(=O)N[C@@H](C)c1ccc(-c3scnc3C)cc1)C(C)(C)C)c(C)n2C(=O)c1ccc(Cl)cc1 [Compound 2, (2S,4R)-1-((S)-2-(5-(2-(1-(4-chlorobenzoyl)-5-methoxy-2-methyl-1H-indol-3-yl)acetamido)pentanamido)-3,3-dimethylbutanoyl)-4-hydroxy-N-((S)-1-(4-(4-methylthiazol-5-yl)phenyl)ethyl)pyrrolidine-2-carboxamide]
dose-dependent inhibitory activity (SARS-CoV-2/NL/2020): did not show dose-dependent inhibitory activity

COc1ccc2c(c1)c(CC(=O)NCCN1CCN(C(=O)CCC(=O)N[C@H](C(=O)N3C[C@H](O)C[C@H]3C(=O)N[C@@H](C)c3ccc(-c4scnc4C)cc3)C(C)(C)C)CC1)c(C)n2C(=O)c1ccc(Cl)cc1 [Compound 5, (2S,4R)-1-((S)-2-(4-(4-(2-(2-(1-(4-chlorobenzoyl)-5-methoxy-2-methyl-1H-indol-3-yl)acetamido)ethyl)piperazin-1-yl)-4-oxobutanamido)-3,3-dimethylbutanoyl)-4-hydroxy-N-((S)-1-(4-(4-methylthiazol-5-yl)phenyl)ethyl)pyrrolidine-2-carboxamide]
EC50 (HCoV-229E): 3.4 µM
cytotoxicity (MRC-5 cells): did not show significant cytotoxicity

COc1ccc2c(c1)c(CC(=O)O)c(C)n2C(=O)c1ccc(Cl)cc1 [INM, Indomethacin]
in vivo antiviral efficacy (CCoV): in vivo antiviral efficacy
EC50 (SARS-CoV-2 [1]): > 400 µM
EC50 (SARS-CoV-2 [2]): 100 µM
PGES-2 inhibition [3]: low nanomolar range

COc1ccc2c(c1)c(CC(=O)NCCOCCOCC(=O)N[C@H](C(=O)N1C[C@H](O)C[C@H]1C(=O)N[C@@H](C)c1ccc(-c3scnc3C)cc1)C(C)(C)C)c(C)n2C(=O)c1ccc(Cl)cc1 [Compound 4, (2S,4R)-1-((S)-2-(tert-butyl)-14-(1-(4-chlorobenzoyl)-5-methoxy-2-methyl-1H-indol-3-yl)-4,13-dioxo-6,9-dioxa-3,12-diazatetradecanoyl)-4-hydroxy-N-((S)-1-(4-(4-methylthiazol-5-yl)phenyl)ethyl)pyrrolidine-2-carboxamide]
dose-dependent inhibitory activity (SARS-CoV-2/NL/2020): did not show dose-dependent inhibitory activity
activity in PRA (SARS-CoV-2/NL/2020; in words): not active

COc1ccc2c(c1)c(CC(=O)NCCCCCCC(=O)N[C@H](C(=O)N1C[C@H](O)C[C@H]1C(=O)N[C@@H](C)c1ccc(-c3scnc3C)cc1)C(C)(C)C)c(C)n2C(=O)c1ccc(Cl)cc1 [Compound 3, (2S,4R)-1-((S)-2-(7-(2-(1-(4-chlorobenzoyl)-5-methoxy-2-methyl-1H-indol-3-yl)acetamido)heptanamido)-3,3-dimethylbutanoyl)-4-hydroxy-N-((S)-1-(4-(4-methylthiazol-5-yl)phenyl)ethyl)pyrrolidine-2-carboxamide]
cytotoxicity (MRC-5 cells): did not show significant cytotoxicity
